Measurements as given in ChEMBL document CHEMBL3352044, “Synthesis and structure-activity relationship studies of N-benzyl-2-phenylpyrimidin-4-amine derivatives as potent USP1/UAF1 deubiquitinase inhibitors with anticancer activity against nonsmall cell lung cancer” (J Med Chem, 2014).
Converted amounts (≈) assume the structure as drawn.

Assays:
[1] = biological target: Melatonin receptor type 1A (Homo sapiens) (UniProt P48039); experiment: Inhibition of MT1 (unknown origin) at 10 uM
In short: (§1)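 Single concentration of 10 μM in an 80-target panel of GPCRs, ion channels and transporters; percent inhibition recorded.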

[2] = biological target: T1, Adenosine receptor A3 (Homo sapiens) (UniProt P0DMS8); experiment: Inhibition of adenosine A3 receptor (unknown origin) at 10 uM; in short: as §1
T1 sequence (whole entry): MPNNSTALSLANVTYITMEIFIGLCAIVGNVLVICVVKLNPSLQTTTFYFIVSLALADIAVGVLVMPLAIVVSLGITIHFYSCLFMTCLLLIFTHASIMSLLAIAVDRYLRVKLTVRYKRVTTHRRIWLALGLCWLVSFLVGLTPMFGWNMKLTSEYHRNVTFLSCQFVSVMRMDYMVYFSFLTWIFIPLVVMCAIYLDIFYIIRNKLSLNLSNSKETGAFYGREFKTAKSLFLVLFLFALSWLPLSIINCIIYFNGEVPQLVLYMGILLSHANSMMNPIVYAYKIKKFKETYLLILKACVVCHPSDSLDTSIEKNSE

[3] = biological target: T2, 5-hydroxytryptamine receptor 2C (Homo sapiens) (UniProt P28335); experiment: Inhibition of 5-HT2C (unknown origin) at 10 uM; in short: as §1
T2 sequence (whole entry): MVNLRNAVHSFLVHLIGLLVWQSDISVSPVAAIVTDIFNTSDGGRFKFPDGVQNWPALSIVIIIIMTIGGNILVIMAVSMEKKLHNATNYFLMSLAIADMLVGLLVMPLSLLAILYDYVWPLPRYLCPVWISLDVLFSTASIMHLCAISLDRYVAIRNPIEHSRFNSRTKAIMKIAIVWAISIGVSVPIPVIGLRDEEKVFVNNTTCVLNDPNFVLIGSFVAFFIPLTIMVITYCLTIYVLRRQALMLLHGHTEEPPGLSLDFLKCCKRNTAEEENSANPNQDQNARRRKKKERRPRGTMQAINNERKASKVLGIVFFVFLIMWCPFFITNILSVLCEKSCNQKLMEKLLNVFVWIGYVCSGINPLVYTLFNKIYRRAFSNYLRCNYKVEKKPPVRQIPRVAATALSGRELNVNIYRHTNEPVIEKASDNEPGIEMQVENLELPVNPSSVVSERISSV

[4] = Lipophilicity, log D of the compound at pH 7.4 by shake-flask method; format: physicochemical; settings: buffer
In short: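 Log D at pH 7.4 by miniaturized (scaled-down) shake-flask method.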

[5] = system: Liver microsome; experiment: Half life in human liver microsomes; format: ADME
In short: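 Human liver microsomes in the presence of NADPH; half-life (min).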

[6] = organism: Homo sapiens; experiment: Inhibition of Calcium channel (unknown origin) at 10 uM; in short: as §1
[7] = Kinetic aqueous solubility of the compound in PBS at pH 7.4; format: physicochemical; settings: read-out: Kinetic_solubility
[8] = biological target: T3, Peroxisome proliferator-activated receptor gamma (Homo sapiens) (UniProt P37231); experiment: Inhibition of PPARgamma (unknown origin) at 10 uM; in short: as §1
T3 sequence (whole entry): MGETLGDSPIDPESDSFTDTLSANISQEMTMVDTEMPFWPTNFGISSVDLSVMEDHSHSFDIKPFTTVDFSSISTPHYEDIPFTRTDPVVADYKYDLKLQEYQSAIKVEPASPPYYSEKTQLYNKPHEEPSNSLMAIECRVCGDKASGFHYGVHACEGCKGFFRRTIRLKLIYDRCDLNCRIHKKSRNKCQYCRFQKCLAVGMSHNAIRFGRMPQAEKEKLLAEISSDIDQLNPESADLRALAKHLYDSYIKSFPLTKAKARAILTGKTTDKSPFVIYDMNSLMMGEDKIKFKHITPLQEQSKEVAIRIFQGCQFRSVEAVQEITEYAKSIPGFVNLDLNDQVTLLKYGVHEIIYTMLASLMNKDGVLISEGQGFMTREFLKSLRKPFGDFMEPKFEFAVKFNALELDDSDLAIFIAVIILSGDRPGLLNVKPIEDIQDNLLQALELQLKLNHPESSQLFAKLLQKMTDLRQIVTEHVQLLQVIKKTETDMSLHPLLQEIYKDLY

[9] = biological target: 5-hydroxytryptamine receptor 2B (Homo sapiens) (UniProt P41595); experiment: Inhibition of 5-HT2B (unknown origin) at 10 uM; in short: as §1
Sequence of 5-hydroxytryptamine receptor 2B (Homo sapiens) (P41595 whole entry): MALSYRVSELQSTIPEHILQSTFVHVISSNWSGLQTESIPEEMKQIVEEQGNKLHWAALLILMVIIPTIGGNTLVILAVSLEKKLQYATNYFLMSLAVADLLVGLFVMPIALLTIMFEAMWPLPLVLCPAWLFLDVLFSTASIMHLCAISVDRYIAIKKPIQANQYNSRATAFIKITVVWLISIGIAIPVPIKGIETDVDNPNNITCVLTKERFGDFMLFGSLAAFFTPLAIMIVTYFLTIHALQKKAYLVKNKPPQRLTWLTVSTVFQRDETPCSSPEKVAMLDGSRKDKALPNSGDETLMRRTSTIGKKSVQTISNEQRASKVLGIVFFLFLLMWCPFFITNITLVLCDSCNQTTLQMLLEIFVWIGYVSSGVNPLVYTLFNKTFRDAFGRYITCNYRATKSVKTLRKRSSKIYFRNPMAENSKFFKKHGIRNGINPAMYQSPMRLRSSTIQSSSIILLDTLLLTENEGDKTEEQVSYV

[10] = system: Liver; experiment: Half life in mouse liver microsomes; format: ADME
In short: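 Incubated with mouse liver microsomes in the presence of NADPH, run by a contract lab; read-out is the half-life (T1/2) in minutes.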

[11] = Stability of the compound in mouse plasma after 2 hrs; format: ADME, cell-free; settings: read-out: Stability
In short: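 Mouse plasma incubation for 2 h; percent compound remaining.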

[12] = Cytotoxicity against human H1299 cells assessed as reduction in colony formation at 5 uM after 7 days; format: functional; settings: NCI-H1299, 168 h, read-out: INH
In short: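 H1299 cells seeded at 200 cells/well, attached overnight, then exposed to 5 μM compound or equal volume DMSO. After 7 days, fixed with 20% methanol and stained with 0.1% crystal violet; percent survival scored versus DMSO control.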

[13] = Permeability of the compound from apical to basolateral direction in human Caco2 cells; format: ADME, cell-based; settings: caco-2
[14] = system: Liver microsome; experiment: Half life in rat liver microsomes in presence of NADPH; format: ADME
In short: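 Rat liver microsomes with NADPH; half-life in minutes.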

[15] = Chemical stability of the compound in PBS buffer at pH 7.4 after 48 hrs; format: physicochemical; settings: read-out: Stability
In short: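 PBS buffer pH 7.4 for 48 h; percent compound remaining.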

[16] = biological target: 5-hydroxytryptamine receptor 2A (Homo sapiens) (UniProt P28223); experiment: Inhibition of 5-HT2A (unknown origin) at 10 uM; in short: as §1
Sequence of 5-hydroxytryptamine receptor 2A (Homo sapiens) (P28223 whole entry): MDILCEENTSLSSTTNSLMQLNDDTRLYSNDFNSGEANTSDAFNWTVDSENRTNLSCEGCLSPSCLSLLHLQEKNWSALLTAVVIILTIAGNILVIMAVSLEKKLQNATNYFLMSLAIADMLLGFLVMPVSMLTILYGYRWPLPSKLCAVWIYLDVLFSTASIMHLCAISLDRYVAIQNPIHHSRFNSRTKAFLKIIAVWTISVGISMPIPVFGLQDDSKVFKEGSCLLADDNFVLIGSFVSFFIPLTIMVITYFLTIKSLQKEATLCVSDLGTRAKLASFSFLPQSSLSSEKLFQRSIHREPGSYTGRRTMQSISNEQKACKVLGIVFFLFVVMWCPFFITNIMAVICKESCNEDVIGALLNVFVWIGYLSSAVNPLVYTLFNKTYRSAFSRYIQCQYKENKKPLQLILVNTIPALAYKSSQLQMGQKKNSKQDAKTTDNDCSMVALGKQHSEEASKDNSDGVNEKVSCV

Sequence of Melatonin receptor type 1A (Homo sapiens) (P48039 whole entry): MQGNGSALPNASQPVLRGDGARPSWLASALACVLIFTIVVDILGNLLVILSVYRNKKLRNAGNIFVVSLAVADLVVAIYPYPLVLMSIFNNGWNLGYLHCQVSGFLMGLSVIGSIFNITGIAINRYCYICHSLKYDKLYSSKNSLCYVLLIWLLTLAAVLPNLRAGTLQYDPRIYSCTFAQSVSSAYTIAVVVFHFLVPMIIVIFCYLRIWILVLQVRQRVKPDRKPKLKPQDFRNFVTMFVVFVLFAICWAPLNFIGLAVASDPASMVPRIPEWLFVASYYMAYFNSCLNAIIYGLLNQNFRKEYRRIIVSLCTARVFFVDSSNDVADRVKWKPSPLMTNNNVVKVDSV

Cc1cnc(-c2ccccc2C(C)C)nc1NCc1ccc(-n2ccnn2)cc1
inhibition [1]: > 50%
inhibition [2]: > 50%
inhibition [3]: > 50%
logD [4]: 1.97
t1/2 [5]: 26 min
inhibition [6]: > 50%
solubility kinetic [7]: 86 µM (≈ 33.1 µg/mL)
inhibition [8]: > 50%
inhibition [9]: > 50%
t1/2 [10]: 15 min
remaining at 2 h [11]: 99%
inhibition at 5 µM [12]: > 70%
Papp [13]: 22.98 ×10⁻⁶ cm/s
t1/2 [14]: 15 min
remaining at 48 h [15]: 99%
inhibition [16]: > 50%
